Columns and labels:
[1] = Effect on transmembrane action potential in dog purkinje cells assessed as average rising velocity at 20 mg/l after 20 mins in presence of 5.4 mM/l K+ relative to control; format: functional, Canis lupus familiaris
How it was run: (§1)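 Canine Purkinje false-tendon preparations from pentobarbital-anesthetized dogs, in oxygenated Tyrode at 37 °C with KCl 2.7 or 5.4 mM. Compound given by bolus to the final bath concentration. TMAP recorded by intracellular glass microelectrode before dosing and 2–20 min after. ARV of phase 0 (V/s) and activation time (ms) expressed as % change from control at 20 min. Two preparations per compound.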

[2] = tested on: Mus musculus; assay: Antiarrhythmic activity in ip dosed Swiss-Webster albino mouse assessed as prevention of chloroform-induced ventricular fibrillation; format: functional, Heart
[3] = Effect on transmembrane action potential in dog purkinje cells assessed as average rising velocity at 25 mg/l after 20 mins in presence of 2.7 mM/l K+ relative to control; format: functional, Canis lupus familiaris; how it was run: as §1
[4] = tested on: Heart; assay: Antiarrhythmic activity in Hartley guinea pig atria assessed as change in spontaneous rate at 55.2 uM/l after 5 mins; format: functional, Cavia porcellus
How it was run: (§2)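 Spontaneously beating isolated atria held under initial tension; bath fluid changed every 10 min; stabilised about 1 h. Maximum driving rate found with 1-ms square pulses at 50% above threshold voltage, 10 s every 30 s; the frequency just before failure of following is the MDR. Control is the mean of two determinations. Spontaneous rate recorded by tachograph. Values are % change from control at peak response, generally 5–30 min.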

[5] = species: Homo sapiens; assay: Drug absorption in buccal cavity in human at pH 5.50 after 5 mins by UV spectrometry; format: ADME, organism-based; conditions: in vivo, other, pH 5.5, 5 min
How it was run: (§3)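 3 mg compound in 25 ml buffer (0.1 M phosphate pH 5.50 or 7.50; tetraborate pH 9.30) swished in the mouth for 5 min, expelled, and combined with a 10 ml water rinse. Made up to 50 ml; aliquot basified to pH 10 and ether-extracted, then back-extracted into 0.1 N HCl. UV absorbance read at λmax against Beer's law plots; the unrecovered fraction is taken as % absorbed. One to three subjects.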

[6] = Effect on transmembrane action potential in dog purkinje cells assessed as average rising velocity at 40 mg/l after 20 mins in presence of 5.4 mM/l K+ relative to control; format: functional, Canis lupus familiaris; how it was run: as §1
[7] = Effect on transmembrane action potential in dog purkinje cells assessed as change in activation time at 10 mg/l after 20 mins in presence of 2.7 mM/l K+ relative to control; format: functional, Canis lupus familiaris; how it was run: as §1
[8] = species: Homo sapiens; assay: Drug absorption in buccal cavity in human at pH 7.50 after 5 mins by UV spectrometry; format: ADME, organism-based; conditions: in vivo, other, pH 7.5, 5 min; how it was run: as §3
[9] = Effect on transmembrane action potential in dog purkinje cells assessed as change in amplitude at 10 mg/l after 20 mins in presence of 2.7 mM/l K+ relative to control; format: functional, Canis lupus familiaris
How it was run: (§4)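 Purkinje false tendons with attached myocardium came from adult dogs (10–15 kg) anesthetized with pentobarbital 30 mg/kg iv. Tissue was bathed in Tyrode (KCl 2.7 or 5.4 mM) gassed with 95% O2-5% CO2 at 37 °C and impaled with glass microelectrodes. Compound was given as a bolus to the final bath concentration, with records at 2–20 min. Two preparations per compound; % change from control at 20 min.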

[10] = Effect on transmembrane action potential in dog purkinje cells assessed as change in amplitude at 10 mg/l after 20 mins in presence of 5.4 mM/l K+ relative to control; format: functional, Canis lupus familiaris; how it was run: as §4
[11] = Therapeutic index, ratio of LD50 for toxicity to ED50 for antiarrhythmic activity in ip dosed Swiss-Webster albino mouse; format: organism-based, Heart; conditions: in vivo, read-out: Ratio LD50/ED50
[12] = Effect on transmembrane action potential in dog purkinje cells assessed as change in activation time at 20 mg/l after 20 mins in presence of 5.4 mM/l K+ relative to control; format: functional, Canis lupus familiaris; how it was run: as §1
[13] = Effect on transmembrane action potential in dog purkinje cells assessed as change in amplitude at 20 mg/l after 20 mins in presence of 5.4 mM/l K+ relative to control; format: functional, Canis lupus familiaris; how it was run: as §4
[14] = Effect on transmembrane action potential in dog purkinje cells assessed as change in amplitude at 25 mg/l after 20 mins in presence of 2.7 mM/l K+ relative to control; format: functional, Canis lupus familiaris; how it was run: as §4
[15] = species: Homo sapiens; assay: Drug absorption in buccal cavity in human at pH 9.3 after 5 mins by UV spectrometry; format: ADME, organism-based; conditions: in vivo, other, pH 9.3, 5 min; how it was run: as §3
[16] = tested on: Mus musculus; assay: Toxicity in ip dosed Swiss-Webster albino mouse; format: organism-based; conditions: in vivo
[17] = Dissociation constant, pKa of the compound in 0.01 M potassium hydrogen phthalate; format: physicochemical
How it was run: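 pKa by potentiometric titration with 0.01 M potassium hydrogen phthalate in a thermostated vessel, stirred, under nitrogen bubbling, using glass and calomel electrodes. pKa is the mean pH at half-neutralization from four titrations. Endpoints were taken from parallel tangents on either side of the inflection.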

[18] = Effect on transmembrane action potential in dog purkinje cells assessed as change in activation time at 10 mg/l after 20 mins in presence of 5.4 mM/l K+ relative to control; format: functional, Canis lupus familiaris; how it was run: as §1
[19] = Effect on transmembrane action potential in dog purkinje cells assessed as average rising velocity at 10 mg/l after 20 mins in presence of 5.4 mM/l K+ relative to control; format: functional, Canis lupus familiaris; how it was run: as §1
[20] = Effect on transmembrane action potential in dog purkinje cells assessed as change in activation time at 25 mg/l after 20 mins in presence of 2.7 mM/l K+ relative to control; format: functional, Canis lupus familiaris; how it was run: as §1
[21] = tested on: Heart; assay: Antiarrhythmic activity in Hartley guinea pig atria assessed as change in maximum driving rate at 55.2 uM/l after 5 mins; format: functional, Cavia porcellus; how it was run: as §2
[22] = Effect on transmembrane action potential in dog purkinje cells assessed as change in activation time at 50 mg/l after 20 mins in presence of 2.7 mM/l K+ relative to control; format: functional, Canis lupus familiaris; how it was run: as §4
[23] = Effect on transmembrane action potential in dog purkinje cells assessed as change in activation time at 40 mg/l after 20 mins in presence of 5.4 mM/l K+ relative to control; format: functional, Canis lupus familiaris; how it was run: as §4
[24] = Effect on transmembrane action potential in dog purkinje cells assessed as average rising velocity at 50 mg/l after 20 mins in presence of 2.7 mM/l K+ relative to control; format: functional, Canis lupus familiaris; how it was run: as §1
[25] = Effect on transmembrane action potential in dog purkinje cells assessed as change in amplitude at 40 mg/l after 20 mins in presence of 5.4 mM/l K+ relative to control; format: functional, Canis lupus familiaris; how it was run: as §4
[26] = Effect on transmembrane action potential in dog purkinje cells assessed as change in amplitude at 50 mg/l after 20 mins in presence of 2.7 mM/l K+ relative to control; format: functional, Canis lupus familiaris; how it was run: as §4
[27] = Effect on transmembrane action potential in dog purkinje cells assessed as average rising velocity at 10 mg/l after 20 mins in presence of 2.7 mM/l K+ relative to control; format: functional, Canis lupus familiaris; how it was run: as §1
[28] = Effect on transmembrane action potential in dog purkinje cells assessed as change in activation time at 30 mg/l after 20 mins in presence of 2.7 mM/l K+ relative to control; format: functional, Canis lupus familiaris; how it was run: as §1
[29] = Effect on transmembrane action potential in dog purkinje cells assessed as average rising velocity at 30 mg/l after 20 mins in presence of 2.7 mM/l K+ relative to control; format: functional, Canis lupus familiaris; how it was run: as §1
[30] = Effect on transmembrane action potential in dog purkinje cells assessed as change in amplitude at 30 mg/l after 20 mins in presence of 2.7 mM/l K+ relative to control; format: functional, Canis lupus familiaris; how it was run: as §4
[31] = tested on: Heart; assay: Antiarrhythmic activity in Hartley guinea pig atria assessed as change in maximum driving rate at 58.6 uM/l after 5 mins; format: functional, Cavia porcellus; how it was run: as §2
[32] = tested on: Heart; assay: Antiarrhythmic activity in Hartley guinea pig atria assessed as change in spontaneous rate at 58.6 uM/l after 5 mins; format: functional, Cavia porcellus; how it was run: as §2
[33] = tested on: Heart; assay: Antiarrhythmic activity in Hartley guinea pig atria assessed as change in spontaneous rate at 55.0 uM/l after 5 mins; format: functional, Cavia porcellus; how it was run: as §2
[34] = Effect on transmembrane action potential in dog purkinje cells assessed as change in amplitude at 20 mg/l after 20 mins in presence of 2.7 mM/l K+ relative to control; format: functional, Canis lupus familiaris; how it was run: as §4
[35] = Effect on transmembrane action potential in dog purkinje cells assessed as change in activation time at 20 mg/l after 20 mins in presence of 2.7 mM/l K+ relative to control; format: functional, Canis lupus familiaris; how it was run: as §1
[36] = Effect on transmembrane action potential in dog purkinje cells assessed as average rising velocity at 20 mg/l after 20 mins in presence of 2.7 mM/l K+ relative to control; format: functional, Canis lupus familiaris; how it was run: as §1
[37] = tested on: Homo sapiens; assay: Toxicity in human assessed as numbness at 5 x 10' -5 M administered topically to buccal cavity measured up to 15 to 20 mins; format: organism-based; conditions: in vivo, topical_or_ocular, 50 µM
[38] = tested on: Heart; assay: Antiarrhythmic activity in Hartley guinea pig atria assessed as change in maximum driving rate at 55.0 uM/l after 5 mins; format: functional, Cavia porcellus; how it was run: as §2
[39] = tested on: Heart; assay: Antiarrhythmic activity in Hartley guinea pig atria assessed as change in spontaneous rate at 36.6 uM/l after 5 mins; format: functional, Cavia porcellus; how it was run: as §2
[40] = tested on: Heart; assay: Antiarrhythmic activity in Hartley guinea pig atria assessed as change in maximum driving rate at 36.6 uM/l after 5 mins; format: functional, Cavia porcellus; how it was run: as §2
[41] = tested on: Heart; assay: Antiarrhythmic activity in Hartley guinea pig atria assessed as reversible decrease in maximum driving rate compound treated for 5 mins measured up to 2 hrs post washout; format: functional, tissue-based; conditions: Cavia porcellus
How it was run: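 After compound exposure the bath was washed out. Two MDR determinations were made every 15 min for up to 2 h to follow reversibility and recovery toward control. Bath fluid was changed every 10 min.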

[42] = tested on: Heart; assay: Antiarrhythmic activity in Hartley guinea pig atria assessed as change in spontaneous rate at 73.2 uM/l after 5 mins; format: functional, Cavia porcellus; how it was run: as §2
[43] = tested on: Heart; assay: Antiarrhythmic activity in Hartley guinea pig atria assessed as change in maximum driving rate at 73.2 uM/l after 5 mins; format: functional, Cavia porcellus; how it was run: as §2

Compound | Activity [1] | ED50 [2] | Drug absorption [5] | Activity [7] | Drug absorption [8] | Activity [9] | Activity [10] | selectivity ratio [11] | Activity [12] | Activity [13] | Drug absorption [15] | LD50 [16] | pKa [17] | Activity [18] | Activity [19] | Activity [27] | Activity [37] | also measured
COc1cc(C(=O)N[C@@H]2CCC[C@@H]3CCN(C)C[C@H]32)cc(OC)c1OC (mixture of isomers) | -29% | 124 µmol/kg | 5.5% | 2% | 18.1% | 0% | 0% | 6.7 | -1% | 0% | 31.1% | 835 | 8.75 | -4% | -24% | -9% |  | Activity [3]: -19%; Activity [4]: -14.4%; Activity [6]: -50%; Activity [14]: -2%; Activity [20]: 23%; Activity [21]: -13.3%; Activity [22]: 105%; Activity [23]: -1%; Activity [24]: -44%; Activity [25]: -6%; Activity [26]: -8%
CN1CC[C@H]2CCC[C@@H](NC(=O)c3ccc(Cl)c(Cl)c3)[C@@H]2C1 (mixture of isomers) | -58% | 104 µmol/kg | 20.5% |  | 25.7% |  | -11% | 12.7 | 42% | -5% | 59.3% | 1304 |  | 18% | -30% |  |  | Activity [28]: 81%; Activity [29]: -72%; Activity [30]: -23%; Activity [31]: -45%; Activity [32]: -41.2%
COc1cc(C(=O)O[C@@H]2CCC[C@@H]3CCN(C)C[C@H]32)cc(OC)c1OC (mixture of isomers) | -71% | 74 µmol/kg | 17.1% | 131% | 19.7% | -12% | -7% | 4.5 | 300% | -17% | 69.5% | 338 | 8.82 | 530% | -50% | -6% | Toxic | Activity [33]: -42.4%; Activity [34]: -15%; Activity [35]: 389%; Activity [36]: -58%; Activity [38]: -54.5%
CN1CC[C@H]2CCC[C@@H](OC(=O)c3ccccc3)[C@H]2C1 (relative stereo) |  | 245 µmol/kg | 29.7% |  | 46% |  |  | 3.7 |  |  | 81.8% | 900 | 9.05 |  |  |  | Toxic | Activity [39]: -23%; Activity [40]: -24.5%; Activity [41]: Dose-dependent effect; Activity [42]: -57.8%; Activity [43]: -55.5%

— ChEMBL document CHEMBL3272033, “Physicochemical and pharmacological studies of some 8-substituted decahydroisoquinolines” (J Med Chem, 1976)
